Several values for one entry are separate records, joined by “and”; a condition that tells them apart may be missing. Equal values may be shown once. Entries after “also recorded” stand apart in the source; their conditions may differ.
Tests used:
[1] = Aqueous solubility, shake flask method in water; type: physicochemical; settings: for solubility at 24 h: water, 25 °C, thermodynamic from solid
Procedure, shortened: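 Excess solid test compound was added to 0.5 mL water pre-equilibrated at 25 °C and shaken in a water bath at 25 ± 0.5 °C and 75 rpm for 24 h. Aliquots were centrifuged, and the supernatant was filtered and assayed for drug content. Analysis was by HPLC on a C18 column with 15 mM phosphate (pH 2.5)/1% acetonitrile and fluorescence detection (ex 270, em 380). Runs were in duplicate.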

[2] = Stability in ocular tissue homogenates: cornea; type: in vitro ADME; settings: rabbit, corneal homogenate supernatant, pH 7.4
[3] = Stability in ocular tissue homogenates: iris-ciliary body; type: in vitro ADME; settings: rabbit, iris-ciliary body homogenate supernatant, pH 7.4
[4] = Stability in vitreous humor; type: in vitro ADME, rabbit; settings: for Apparent first order rate constant (k*): Vitreous Humor used as such, 37 °C, overall observed degradation; for half-life at 10 μg/mL: rabbit, vitreous humor (used as such)
[5] = Stability in ocular tissue homogenates: retina/choroid; type: in vitro ADME; settings: rabbit, retina/choroid homogenate supernatant, pH 7.4
[6] = Hydrolysis in DPBS transport media; type: physicochemical; settings: pH 7.4
[7] = biological target: T1, amino acid transporter B^0,+ (Oryctolagus cuniculus, UniProt G1T8K9); experiment: Transcorneal transport mechanism studies; type: in vitro ADME, rabbit; settings: for Substrate of the corneal amino acid transporter B^0,+: concluded from rabbit corneal permeability with and without inhibitors
T1 sequence (G1T8K9 1-637): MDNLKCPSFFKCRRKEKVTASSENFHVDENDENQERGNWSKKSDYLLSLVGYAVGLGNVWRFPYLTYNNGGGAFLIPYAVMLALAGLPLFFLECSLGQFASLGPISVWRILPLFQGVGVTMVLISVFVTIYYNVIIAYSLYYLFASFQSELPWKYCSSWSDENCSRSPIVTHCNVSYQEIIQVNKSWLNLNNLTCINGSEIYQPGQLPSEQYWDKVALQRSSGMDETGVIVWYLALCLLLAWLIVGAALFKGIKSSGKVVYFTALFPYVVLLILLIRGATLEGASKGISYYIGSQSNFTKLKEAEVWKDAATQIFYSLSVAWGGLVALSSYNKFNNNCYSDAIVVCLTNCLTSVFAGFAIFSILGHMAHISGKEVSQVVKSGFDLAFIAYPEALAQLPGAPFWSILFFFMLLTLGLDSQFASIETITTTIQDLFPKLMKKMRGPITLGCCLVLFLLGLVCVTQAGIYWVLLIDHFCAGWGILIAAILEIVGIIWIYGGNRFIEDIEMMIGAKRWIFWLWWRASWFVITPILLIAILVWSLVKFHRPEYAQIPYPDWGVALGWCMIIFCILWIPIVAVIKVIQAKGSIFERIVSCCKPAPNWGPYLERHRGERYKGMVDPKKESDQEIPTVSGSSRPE

[8] = Solution; type: physicochemical
[9] = system: amino acid transporter B^0,+; settings: xenopus laevis oocytes; cited from earlier work
[10] = system: B^o,+; settings: a substrate of B^o,+; cited from earlier work
[11] = cited from earlier work

SMILES | solubility at 24 h [1] | half-life at 10 μg/mL [2] [min] | half-life at 10 μg/mL [3] [min] | Apparent first order rate constant (k*) [4] | half-life at 10 μg/mL [4] [min] | half-life at 10 μg/mL [5] [min] | Substrate of the corneal amino acid transporter B^0,+ [7] | further results
Nc1nc2c(ncn2COCCOC(=O)C[C@H](N)C(=O)O)c(=O)[nH]1 [acyclovir-L-aspartate β-ester] |  |  |  |  |  |  |  | Transport by the amino acid transporter B^0,+ [9]: is transported
Nc1nc2c(ncn2COCCOC(=O)C(N)Cc2ccccc2)c(=O)[nH]1 (stereo not shown) [phenylalanine-ACV] |  |  |  |  |  |  |  | Transport of [^3H]-L-Arginine in the presence of prodrug [10]: decreased transport
Nc1nc2c(ncn2COCCO)c(=O)[nH]1 [ACV, acyclovir, reference compound] | 1200 µg/mL and 5300 µM |  |  |  |  |  |  | saturation solubility in water [11]: 1.2 mg/mL

Continued, in another order:

solubility at 24 h [1] | half-life at 10 μg/mL [2] [min] | half-life at 10 μg/mL [3] [min] | Apparent first order rate constant (k*) [4] | half-life at 10 μg/mL [4] [min] | half-life at 10 μg/mL [5] [min] | Substrate of the corneal amino acid transporter B^0,+ [7] | SMILES | further results
3850 µg/mL and 10200 µM | 224 ± 12.6 | 139 ± 10.1 | 5 ± 0.5 ×10^3, min^−1 | 141 ± 15.1 | 1200 ± 88.1 | not a substrate | Cl.Nc1nc2c(ncn2COCCOC(=O)[C@H](N)CC(=O)O)c(=O)[nH]1 [D-Asp-ACV, (R)-3-amino-4-(2-((2-amino-6-oxo-1H-purin-9(6H)-yl)methoxy)ethoxy)-4-oxobutanoic acid-HCl] | Solubility, fold higher than that of ACV ([1]; relative to ACV): about 2 fold; half-life ([6]; DPBS): 336 ± 12 min
3840 µg/mL and 10200 µM | 290 ± 12.2 | 134 ± 5.1 | 4.2 ± 0.1 ×10^3, min^−1 | 166 ± 3.9 | 51.6 ± 1.6 | is a substrate | Cl.Nc1nc2c(ncn2COCCOC(=O)[C@@H](N)CC(=O)O)c(=O)[nH]1 [L-Asp-ACV, (S)-3-amino-4-(2-((2-amino-6-oxo-1H-purin-9(6H)-yl)methoxy)ethoxy)-4-oxobutanoic acid-HCl] | half-life at 50 μg/mL ([8]; borate buffer, pH 9): 0.233 ± 0.00833 days; half-life at 50 μg/mL ([8]; hydrochloride buffer, pH 1.2): 26.1 ± 1.29 days; half-life at 50 μg/mL ([8]; phosphate buffer, pH 7): 1.33 ± 0.0167 days; half-life at 50 μg/mL ([8]; phthalate buffer, pH 3): 15.5 ± 0.667 days; half-life at 50 μg/mL ([8]; phthalate buffer, pH 5): 10.9 ± 0.167 days; half-life ([6]; buffer): 306 ± 6 min; Effect of glutamic acid on transcorneal transport ([7]; L-Glutamic acid 1 mM, pH 5): not inhibited; also recorded: failed to inhibit; Transcorneal permeability in the presence of BCH ([7]; male, New Zealand albino, rabbit, 3 h): 2.66±0.21 × 10^−6 cm.s^−1

Reference: PMC2664401 (Pharmaceutical research, 2008)
